What all share (format): ADME, organism-based
Data set [1] is described as follows: AUC(0 to infinity) in Sprague-Dawley rat at 5 mg/kg, iv by LC-MS/MS analysis. Also noted: dose 5 mg/kg, route intravenous, time infinity. The conditions noted are these: plasma. The method in brief:
(§1)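 Male Sprague-Dawley rats (n = 5) given the homodisulfide intravenously at 5 mg/kg. Blood collected up to 7 days into heparin/NEM tubes. Plasma analyzed by LC-MS/MS for both monomer and dimer. Noncompartmental AUC, Cl and Vd calculated. Mean ± S.D.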

A short description of data set [2]: Volume of distribution in Sprague-Dawley rat at 5 mg/kg, iv by LC-MS/MS analysis. Also noted: dose 5 mg/kg, route intravenous. The settings on record: in vivo.
A short description of data set [3]: Elimination half life in Sprague-Dawley rat at 5 mg/kg, iv by LC-MS/MS analysis. The conditions noted are these: in vivo, read-out: beta t1/2 (converted). Also on record: dose 5 mg/kg, route intravenous. An outline of the steps:
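Male Sprague-Dawley rats received a single IV dose of either 10 mg/kg parent drug (n = 6) or 5 mg/kg homodisulfide (n = 5), in 50 mM HEPES-buffered saline, pH 7.4. Blood was collected into NEM-containing heparinized tubes for up to 7 days. Parent drug and homodisulfide in plasma were quantified by LC-MS/MS. Terminal t1/2β was calculated as 0.693/λz.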

Data set [4] can be described thus: Cmax in Sprague-Dawley rat at 5 mg/kg, iv by LC-MS/MS analysis. Also on record: dose 5 mg/kg, route intravenous. The settings on record: in vivo. The method in brief: as §1
Data set [5] in a line: AUC(0 to last) in Sprague-Dawley rat at 5 mg/kg, iv by LC-MS/MS analysis. Also on record: time 0 - last, dose 5 mg/kg, route intravenous. The settings on record: plasma. An outline of the steps: as §1
Data set [6] in a line: Tmax in Sprague-Dawley rat at 5 mg/kg, iv by LC-MS/MS analysis. Also noted: dose 5 mg/kg, route intravenous. The settings on record: in vivo.
Data set [7] can be described thus: Clearance in Sprague-Dawley rat at 5 mg/kg, iv by LC-MS/MS analysis. Also on record: dose 5 mg/kg, route intravenous. The conditions noted are these: in vivo. The method in brief:
as §1

These results are taken from ChEMBL document CHEMBL3526151, “Reversible disulfide formation of the glutamate carboxypeptidase II inhibitor E2072 results in prolonged systemic exposures in vivo” (Drug Metab Dispos, 2012).

As to `O=C(O)c1cccc(-c2cccc(CCSSCCc3cccc(-c4cccc(C(=O)O)c4)c3C(=O)O)c2C(=O)O)c1`, the AUC(0-inf) in data set [1] stood at 3540 µg·h/mL. This compound gave a Vd in data set [2] of 209 L/kg. Besides, the half-life in data set [3] was 101 h. In data set [4], this compound registered a Cmax of 104 µg/mL. In data set [5], the AUC(0-t) was 2490 µg·h/mL. For the same compound, in data set [6], the time of peak concentration (Tmax) came to 6.6 min. For the same compound, the clearance in data set [7] was 1.5 mL/h/kg.
